This passage reports Activity results from ChEMBL document CHEMBL2069229, “Terpenylated coumarins as SIRT1 activators isolated from Ailanthus altissima” (J Nat Prod, 2012).

The target in assay [1] is T1, NAD-dependent protein deacetylase sirtuin-1 (Homo sapiens) (UniProt Q96EB6).
T1 sequence (whole entry): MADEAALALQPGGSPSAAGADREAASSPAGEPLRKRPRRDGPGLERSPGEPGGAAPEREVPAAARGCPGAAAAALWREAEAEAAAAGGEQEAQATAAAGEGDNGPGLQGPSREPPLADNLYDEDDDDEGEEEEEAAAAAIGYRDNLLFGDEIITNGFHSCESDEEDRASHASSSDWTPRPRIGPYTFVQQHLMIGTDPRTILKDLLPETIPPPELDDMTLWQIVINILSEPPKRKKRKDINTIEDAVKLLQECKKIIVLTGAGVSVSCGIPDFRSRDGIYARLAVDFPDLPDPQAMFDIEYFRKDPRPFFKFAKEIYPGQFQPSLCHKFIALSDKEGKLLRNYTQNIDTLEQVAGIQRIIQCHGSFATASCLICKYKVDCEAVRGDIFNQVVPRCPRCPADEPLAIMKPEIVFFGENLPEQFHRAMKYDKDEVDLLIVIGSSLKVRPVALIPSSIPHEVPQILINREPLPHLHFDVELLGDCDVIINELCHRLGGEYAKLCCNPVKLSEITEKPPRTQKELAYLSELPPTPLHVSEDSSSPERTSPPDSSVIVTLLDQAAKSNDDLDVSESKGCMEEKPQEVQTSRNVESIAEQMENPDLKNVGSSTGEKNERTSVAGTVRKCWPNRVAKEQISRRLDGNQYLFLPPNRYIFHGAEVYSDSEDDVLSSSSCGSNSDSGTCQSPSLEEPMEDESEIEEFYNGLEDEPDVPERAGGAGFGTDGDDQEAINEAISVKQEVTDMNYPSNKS
The assay can be described thus: Activation of SIRT1 expressed in HEK293 cells assessed as increase in NAD to NADH ratio at 20 uM after 12 hrs by NAD+/NADH assay.

Assay [2] deals with T1, NAD-dependent protein deacetylase sirtuin-1 (Homo sapiens). Kind of assay: Activation of SIRT1 expressed in HEK293 cells assessed as reduction in p53 transcriptional activity incubated for 12 hrs by luciferase reporter gene assay. The assay is classed as cell-based. In a few lines: (§1)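 HEK293 cells in DMEM with 10% FBS, plated at 10^5 cells/well. After 24 h, PEI-transfected with PG13-luc (wt p53 sites), myc-p53, flag-SIRT1 and RSV-β-gal. Treated 24 h post-transfection for 12 h. Luciferase normalized to internal control. Triplicate experiments, mean ± SD.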
(In a reporter assay the amount or activity of a reporter protein is the signal.)

The target is the same in assay [3]. Kind of assay: Activation of SIRT1 expressed in HEK293 cells assessed as reduction in p53 transcriptional activity at 10 uM incubated for 12 hrs by luciferase reporter gene assay. The assay is classed as cell-based. The method, boiled down:
as §1

For assay [4] the target is unchanged. Kind of assay: Activation of SIRT1 expressed in HEK293 cells assessed as increase in enzyme deacetylation activity pre-incubated for 10 mins before addition of acetylated p53 peptide substrate and NAD+ by NAD+/NADH assay. The assay is classed as cell-based. The method, boiled down:
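Cell-free SIRT1 (0.1 U/mL) with 10 μM NAD+ and 20 μM Ac-p53 peptide in Tris/Cl pH 8.0, NaCl, KCl, MgCl2, BSA buffer. Enzyme–compound premix 10 min at room temperature, then 6 h at ambient temperature. Stopped with NAD/NADH recycling enzyme mix containing 1 mM nicotinamide; absorbance read after 2 h. DMSO and no-enzyme controls.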

Assay [5] has the same target. Kind of assay: Activation of SIRT1 expressed in HEK293 cells assessed as increase in enzyme deacetylation activity at 10 uM using acetylated p53 substrate and NAD+ by bioluminescence assay. The assay is classed as cell-based. In a few lines:
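Enzyme–compound premix 10 min, then substrate/NAD+ added and run 2 h. Quenched with LDH reagent containing nicotinamide for 1 h. Read by luciferase/FMN-oxidoreductase/decanal luminescence within 15 min. DMSO reaction as positive control, no-enzyme as blank.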

The structures appear in SMILES notation. The source made the active and inactive calls. The rule behind the calls is not given here.

Regarding `COc1cc2ccc(=O)oc2c(OC)c1OC[C@H](O)[C@@H](C)[C@@H]1O[C@H]1C=C(C)C`, the Activity in assay [1] was greater than 50%; in assay [2], “Dose-dependent effect”; in assay [4], “Dose-dependent effect”. Moreover, the outcome in assay [3] and in assay [5] was Active.
Consider `COc1cc2ccc(=O)oc2c(OC)c1OC[C@@H](O)[C@](C)(O)CCC=C(C)C`, for which the Activity in assay [1] was greater than 50%; in assay [2] it was “Dose-dependent effect”; in assay [4] it was “Dose-dependent effect”. In addition, the outcome in assay [3] and in assay [5] was Active.
`COc1cc2ccc(=O)oc2c(OC)c1OC[C@@H](O)[C@](C)(O)CC[C@H]1OC1(C)C`: the Activity was greater than 50% in assay [1], “Dose-dependent effect” in assay [2] and “Dose-dependent effect” in assay [4]. For the same compound, the result in assay [3] and in assay [5] was Active.
For `COc1cc2ccc(=O)oc2c(OC)c1OC/C=C(\C)CCC=C(C)C`, the Activity in assay [1] is greater than 50%; in assay [2], “Dose-dependent effect”; in assay [4], “Dose-dependent effect”. For the same compound, the outcome in assay [3] and in assay [5] was Active.
